Measured values: ChEMBL document CHEMBL1155887, “Structure-activity relationships of 2-aryl-1H-indole inhibitors of the NorA efflux pump in Staphylococcus aureus” (2008)
Values after ≈ are worked out from the molar mass of the structure shown. Active and inactive are the calls of the source. The rule behind the calls is not given here.

Experiments:
Staphylococcus aureus [1] = assay: Antibacterial activity against wild type Staphylococcus aureus 8325-4 after 18 to 20 hrs by serial dilution method; assay type: functional
In short: (§1)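 Compound alone, without berberine. Cells at 10^5 CFU/mL inoculated into broth and given serial 2-fold dilutions of compound. Incubated 18–20 h at 37 °C, with growth read as absorbance at 600 nm. MIC is the concentration completely inhibiting growth; testing limit 1000 µM.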

Staphylococcus aureus [2] = assay: Antibacterial activity against Staphylococcus aureus K2378 overexpressing NorA after 18 to 20 hrs by serial dilution method; assay type: functional; in short: as §1
Staphylococcus aureus [3] = assay: Antibacterial activity against NorA knockout Staphylococcus aureus K1758 after 18 to 20 hrs by serial dilution method; assay type: functional
In short: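 Compound alone, without berberine: cells at 10^5 CFU/mL in broth, serial 2-fold dilutions of compound, 18–20 h at 37 °C, growth read at 600 nm. MIC is the lowest concentration giving complete growth inhibition. The testing limit was 1000 µM.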

[4] = biological target: T1, Quinolone resistance protein NorA (Staphylococcus aureus) (UniProt P0A0J7); assay: Inhibition of NorA efflux pump in NorA knockout Staphylococcus aureus K1758 assessed as drug level required for two fold potentiation of berberine MIC at 1.56 to 100 ug/mL after 20 hrs by serial dilution method
T1 sequence (whole entry): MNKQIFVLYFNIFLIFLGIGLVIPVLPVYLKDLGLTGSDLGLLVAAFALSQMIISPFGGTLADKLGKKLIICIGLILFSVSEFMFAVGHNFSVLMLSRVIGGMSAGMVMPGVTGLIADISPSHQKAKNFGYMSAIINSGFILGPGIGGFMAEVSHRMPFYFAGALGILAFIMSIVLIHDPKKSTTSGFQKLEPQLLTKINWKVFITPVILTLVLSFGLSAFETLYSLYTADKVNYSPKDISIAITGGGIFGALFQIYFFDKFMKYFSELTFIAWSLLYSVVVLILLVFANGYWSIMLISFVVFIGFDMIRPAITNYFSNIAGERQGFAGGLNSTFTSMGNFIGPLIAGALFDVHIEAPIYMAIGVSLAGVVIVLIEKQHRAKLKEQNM

[5] = biological target: T1, Quinolone resistance protein NorA (Staphylococcus aureus); assay: Inhibition of NorA efflux pump in wild type Staphylococcus aureus 8325-4 assessed as drug level required for two fold potentiation of berberine MIC at 1.56 to 100 ug/mL after 20 hrs by serial dilution method
In short: (§2)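 Checkerboard of serial 2-fold dilutions of berberine chloride against inhibitor, with inhibitor at 1.56–100 µg/mL. Berberine ranges were 12.5–100 µg/mL for 8325-4 and 200–800 µg/mL for K2378. Each agent was also diluted alone. Cells at 5 10^5 CFU/mL (final), 37 °C for 20 h, read at 600 nm; OD <0.05 counted as no growth. Inhibitor MIC is the lowest concentration lowering the berberine MIC at least 2-fold.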

[6] = biological target: T1, Quinolone resistance protein NorA (Staphylococcus aureus); assay: Inhibition of NorA efflux pump in Staphylococcus aureus K2378 overexpressing NorA assessed as drug level required for two fold potentiation of berberine MIC at 1.56 to 100 ug/mL after 20 hrs by serial dilution method; in short: as §2
Escherichia coli [7] = assay: Antibacterial activity against Escherichia coli BW-25113; assay type: functional
In short: (§3)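 Panel of Gram-negative and Gram-positive non-Clostridium strains, compound alone: MIC in µg/mL, with 200 µg/mL the highest concentration tested.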

Enterococcus faecalis [8] = assay: Antibacterial activity against Enterococcus faecalis V583; assay type: functional; in short: as §3
Pseudomonas aeruginosa [9] = assay: Antibacterial activity against Pseudomonas aeruginosa PA14; assay type: functional; in short: as §3
Clostridioides difficile [10] = assay: Antibacterial activity against Clostridium difficile CD2001; assay type: functional
In short: (§4)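 Clostridium difficile panel, compound alone: MIC in µg/mL, with 100 µg/mL the highest concentration tested.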

Clostridium perfringens = assay: Antibacterial activity against Clostridium perfringens; assay type: functional
In short: (§5)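 Gram-negative and Gram-positive panel, MIC in µg/mL. Highest concentration tested was 200 µg/mL for E. coli O157:H7 and 100 µg/mL for Clostridium perfringens.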

Salmonella typhimurium = assay: Antibacterial activity against Salmonella Typhimurium CS132; assay type: functional, Salmonella enterica subsp. enterica serovar Typhimurium; conditions: Salmonella enterica; in short: as §3
Enterococcus faecalis [11] = assay: Antibacterial activity against Enterococcus faecalis OG1RF; assay type: functional; in short: as §3
Pseudomonas aeruginosa [12] = assay: Antibacterial activity against Pseudomonas aeruginosa PAO1; assay type: functional; in short: as §3
Escherichia coli [13] = assay: Antibacterial activity against Escherichia coli O157:H7; assay type: functional; in short: as §5
Escherichia coli [14] = assay: Antibacterial activity against Escherichia coli UT189; assay type: functional; in short: as §3
Enterococcus faecalis [15] = assay: Antibacterial activity against Enterococcus faecalis MMH594; assay type: functional; in short: as §3
Clostridioides difficile [16] = assay: Antibacterial activity against Clostridium difficile CD196; assay type: functional; in short: as §4
Clostridioides difficile [17] = assay: Antibacterial activity against Clostridium difficile VP110463; assay type: functional; in short: as §4
[18] = biological target: T1, Quinolone resistance protein NorA (Staphylococcus aureus); assay: Inhibition of NorA efflux pump overexpressed Staphylococcus aureus K2361 assessed as increase in antibacterial activity of berberine at 0.8 ug/mL
[19] = biological target: T1, Quinolone resistance protein NorA (Staphylococcus aureus); assay: Inhibition of NorA efflux pump in wild type Staphylococcus aureus 8325-4 assessed as ratio of berberine MIC in presence to absence of inhibitor
[20] = biological target: T1, Quinolone resistance protein NorA (Staphylococcus aureus); assay: Inhibition of NorA efflux pump overexpressing Staphylococcus aureus 8325-4 K2378 assessed as ratio of berberine MIC in presence to absence of inhibitor
[21] = biological target: T1, Quinolone resistance protein NorA (Staphylococcus aureus); assay: Inhibition of NorA efflux pump overexpressed Staphylococcus aureus K2361 assessed as increase in antibacterial activity of berberine at 3 ug/mL
[22] = biological target: T1, Quinolone resistance protein NorA (Staphylococcus aureus); assay: Inhibition of NorA efflux pump overexpressed in Staphylococcus aureus 1199B assessed as increase in susceptibility to ciprofloxacin at 1.5 ug/mL by serial broth microdilution method

Row | Structure (SMILES) | MIC (Staphylococcus aureus [1]) [µM] | MIC (Staphylococcus aureus [3]) [µM] | MIC [5] [µM] | MIC [6] | Activity [4] | further results
1 | COc1ccc2cc3[n+](cc2c1OC)CCc1cc2c(cc1-3)OCO2 [BERBERINE CHLORIDE] | 269 | 67 |  |  |  | MIC (Staphylococcus aureus [2]): 2150 µM
2 | O=[N+]([O-])c1ccc2[nH]c(-c3ccccc3CO)cc2c1 | > 1000 | > 1000 | 47 | 47 µM |  | MIC [4]: 24 µM
3 | COC(=O)c1ccc(-c2cc3ccccc3[nH]2)cc1 | > 1000 | > 1000 | 20 | 40 µM | inactive | 
4 | OCc1ccc2[nH]c(-c3ccccc3)cc2c1 | 28 (≈ 6.25 µg/mL) | 14 (≈ 3.13 µg/mL) |  |  |  | MIC (Escherichia coli [7]): > 200 µg/mL; MIC (Enterococcus faecalis [8]): > 200 µg/mL; MIC (Pseudomonas aeruginosa [9]): > 200 µg/mL; MIC (Clostridioides difficile [10]): > 100 µg/mL; MIC (Clostridium perfringens): > 100 µg/mL; MIC (Salmonella typhimurium): > 200 µg/mL; MIC (Enterococcus faecalis [11]): > 200 µg/mL; MIC (Pseudomonas aeruginosa [12]): > 200 µg/mL; MIC (Escherichia coli [13]): > 200 µg/mL; MIC (Staphylococcus aureus [2]): 28 µM (≈ 6.25 µg/mL); MIC (Escherichia coli [14]): > 200 µg/mL; MIC (Enterococcus faecalis [15]): > 200 µg/mL; MIC (Clostridioides difficile [16]): > 100 µg/mL; MIC (Clostridioides difficile [17]): > 100 µg/mL
5 | COC(=O)c1ccc2[nH]c(-c3ccccc3)cc2c1 | > 1000 | > 1000 |  |  | inactive | Activity [5]: inactive; Activity [6]: inactive
6 | COC(=O)c1ccccc1-c1cc2ccccc2[nH]1 | > 1000 | > 1000 | 20 | 20 µM | inactive | 
7 | COC(=O)c1cccc(-c2cc3ccccc3[nH]2)c1 | > 1000 | > 1000 | 5 | 10 µM |  | MIC [4]: 40 µM
8 | NS(=O)(=O)c1ccc2[nH]c(-c3ccccc3)cc2c1 | > 1000 | > 1000 |  |  | inactive | Activity [5]: inactive; Activity [6]: inactive
9 | O=[N+]([O-])c1ccc2[nH]c(-c3cccc(CO)c3)cc2c1 | > 1000 | > 1000 | 5 | 9 µM |  | MIC [4]: 9 µM
10 | COC(=O)c1ccccc1-c1cc2cc([N+](=O)[O-])ccc2[nH]1 | > 1000 | > 1000 | 34 | inactive | inactive | 
11 | O=[N+]([O-])c1ccc2[nH]c(-c3cc(OCc4ccccc4)ccc3CO)cc2c1 |  |  |  |  |  | fold change (FC) [18]: > 15
12 | N#Cc1ccc2[nH]c(-c3ccccc3)cc2c1 | > 1000 | > 1000 | 3.6 | 7.1 µM | inactive | Ratio [19]: 2; Ratio [20]: 2
13 | O=[N+]([O-])c1ccc2[nH]c(-c3ccccc3)cc2c1 | > 1000 | > 1000 | 1.3 | 1.3 µM |  | Ratio [19]: 2; Ratio [20]: 2; Activity [21]: Active; MIC [4]: 0.63 µM; fold change (FC) [22]: 4
14 | COC(=O)c1cccc(-c2cc3cc([N+](=O)[O-])ccc3[nH]2)c1 | > 1000 | > 1000 | 1 | 1 µM |  | MIC [4]: 0.51 µM
15 | CCCOS(=O)(=O)c1ccc2[nH]c(-c3ccccc3)cc2c1 | 79.3 (≈ 25 µg/mL) | 79.3 (≈ 25 µg/mL) |  |  |  | MIC (Staphylococcus aureus [2]): 79.3 µM (≈ 25 µg/mL)
16 | COC(=O)c1ccc(-c2cc3cc([N+](=O)[O-])ccc3[nH]2)cc1 | > 1000 | > 1000 | 17 | inactive | inactive | 
17 | c1ccc(-c2cc3ccccc3[nH]2)cc1 [2-PHENYL-1H-INDOLE] | > 1000 | > 1000 | 65 | 259 µM | inactive | Ratio [19]: 4; Ratio [20]: 4
18 | OCc1cccc(-c2cc3ccccc3[nH]2)c1 | > 1000 | > 1000 | 45 | 45 µM | inactive | 
19 | O=C(O)c1ccc2[nH]c(-c3ccccc3)cc2c1 | > 1000 | > 1000 |  |  | inactive | Activity [5]: inactive; Activity [6]: inactive
20 | OCc1ccccc1-c1cc2ccccc2[nH]1 | > 1000 | > 1000 | 45 | 45 µM | inactive | 
21 | O=[N+]([O-])c1ccc2[nH]c(-c3ccc(CO)cc3)cc2c1 | > 1000 | > 1000 | 2 | 2 µM |  | MIC [4]: 5 µM
22 | O=S(=O)(O)c1ccc2[nH]c(-c3ccccc3)cc2c1 | > 1000 | > 1000 |  |  | inactive | Activity [5]: inactive; Activity [6]: inactive
23 | COS(=O)(=O)c1ccc2[nH]c(-c3ccccc3)cc2c1 | 174 (≈ 50 µg/mL) | 174 (≈ 50 µg/mL) |  |  |  | MIC (Staphylococcus aureus [2]): 174 µM (≈ 50 µg/mL)
24 | OCc1ccc(-c2cc3ccccc3[nH]2)cc1 | > 1000 | > 1000 | 22 | 45 µM | inactive | 
